High-throughput results (PubChem)
Runt-CBFb FRET = inhibitors of RUNX1 Runt–CBFb binding, primary screen, biochemical, FRET, Cerulean-Runt, Venus-CBFb, uHTS | Runt-related transcription factor 1 (Homo sapiens) + Core-binding factor subunit beta … | Cerulean-Runt/Venus-CBFb FRET ratio 530/480, 1 h | inhibition, % at 20 µM | hit rate 0.46% among 220,000;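 active = inhibition over about 50% at 20 µM in the single-dose screen, limit read from the data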;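 also: 0% = DMSO wells and 100% = excess unlabeled CBFb competitor control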
Target sequence (Q01196 whole entry, looked up): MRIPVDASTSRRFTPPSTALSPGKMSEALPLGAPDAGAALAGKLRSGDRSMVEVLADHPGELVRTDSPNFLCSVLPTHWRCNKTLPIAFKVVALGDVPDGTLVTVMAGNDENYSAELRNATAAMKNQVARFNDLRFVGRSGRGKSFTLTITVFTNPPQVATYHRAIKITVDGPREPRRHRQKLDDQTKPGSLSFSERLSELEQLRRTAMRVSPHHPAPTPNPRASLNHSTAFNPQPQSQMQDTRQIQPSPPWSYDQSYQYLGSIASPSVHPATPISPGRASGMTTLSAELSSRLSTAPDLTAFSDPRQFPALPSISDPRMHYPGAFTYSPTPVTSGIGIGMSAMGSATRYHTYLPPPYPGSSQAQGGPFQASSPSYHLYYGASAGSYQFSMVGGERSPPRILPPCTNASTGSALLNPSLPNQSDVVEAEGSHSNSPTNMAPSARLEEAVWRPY
Target sequence (Q13951 whole entry, looked up): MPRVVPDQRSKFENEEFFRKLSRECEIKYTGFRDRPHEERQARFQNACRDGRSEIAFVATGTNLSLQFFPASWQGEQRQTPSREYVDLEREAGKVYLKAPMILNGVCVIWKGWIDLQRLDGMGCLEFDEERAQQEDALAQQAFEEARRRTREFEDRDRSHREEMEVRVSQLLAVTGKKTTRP
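Assay system: Cerulean-Runt domain fusion protein, energy donor; Signal: fluorescence energy transfer, 422 nm excitation, 530/480 nm emission; Timing: 1 h compound exposure, room temperature; Control set: unlabeled CBFb; Medium: Tris buffer pH 7.5 with salts and BSA; Compound: single test concentration of 20 µM, 1% DMSO final; Probe or stimulus: Venus-CBFb 100 nM.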
m-calpain inh = inhibitors of pig calpain II, primary screen, biochemical, fluorogenic peptide substrate, 1536-well. purified calpain II, 30 min. inhibition, % at 16 µM. hit rate 0.37% among 220,000. AID 1236, 2008;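 active = inhibition above about 50%, limit read from the data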
FAS-TE inh = FAS thioesterase domain inhibitors, primary screen, biochemical, fluorescence intensity, uHTS; hit rate 0.67% among 360,000; inhibition, % at 15 µM; recombinant FAS-TE, OMFH fluorogenic substrate, fluorescence endpoint;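 active = compounds whose normalised, plate-corrected inhibition of enzyme fluorescence in the single-dose primary screen is 50% or more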;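 also: 0% = DMSO with enzyme and 100% = substrate without enzyme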
RanGTP-Imp inh = inhibitors of RanGTP-importin-beta interaction, primary screen, biochemical, FRET, CFP-Ran, YFP-importin-beta, homogeneous; hit rate 1.1% among 300,000; inhibition, % (concentration not given with the values); AID 2216, 2009; cell-free CFP-Ran/YFP-importin-beta FRET ratio;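 active = more than half of the replicate wells show a fall in the fluorescence ratio signal beyond about 16%, limit read from the data, passing the limit was not always enough; inconclusive = exactly half of the replicate wells pass the set limit; inactive = fewer than half of replicates pass the limit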;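 also: 0% = DMSO wells and 100% = Ran loaded with GDP instead of GTP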
Runt-SMMHC FRET = inhibitors of RUNX1 Runt–CBFb-SMMHC binding, primary screen, biochemical, FRET, Cerulean-Runt, Venus-CBFb-SMMHC, uHTS; Runt-related transcription factor 1 (Homo sapiens) + Core-binding factor subunit beta …; Cerulean-Runt/Venus-CBFb-SMMHC FRET ratio 530/480, 1 h; inhibition, % at 20 µM; hit rate 0.74% among 220,000; AID 1434, 2008;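 active = mean inhibition across duplicate retests at 20 µM reaching about 50%, limit read from the data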;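 also: 0% = DMSO wells and 100% = wells with excess untagged CBFb-SMMHC; inhibitors lower the FRET ratio by blocking Runt binding to CBFb-SMMHC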
FAS-TE inh conf = FAS thioesterase domain inhibitors, confirmation, biochemical, fluorescence intensity, single concentration | inhibition, % at 15 µM | recombinant FAS-TE, OMFH fluorogenic substrate | hit rate 45% among 2,300 | shares compounds with FAS-TE inh;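 active = compounds inhibiting the enzyme by at least 50% at 15 µM in any one of the replicates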;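 also: 0% = enzyme with DMSO only and 100% = wells lacking enzyme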
* hit, by the source's call; ? = inconclusive; · = not tested or not shown. Only some compounds are listed: those with a hit (about 2.1% of all), similar ones and a draw of the others.

SMILES	Runt-CBFb FRET	m-calpain inh	FAS-TE inh	RanGTP-Imp inh	Runt-SMMHC FRET	FAS-TE inh conf
CC(C)C(NC(=O)c1ccccc1)C(=O)OCc1cc([N+](=O)[O-])cc2c1OCOC2 (stereo unspecified)	-0.6	17.1	32.1	0.0	-0.1	·
Cc1cc(C)c2[nH]c(=O)c(CN(Cc3cccs3)C(=S)NCc3ccco3)cc2c1	20.1	-39.8	61.7*	?	0.4	27.4
COc1ccc2c(c1)C(=O)N1[C@H]3c4cc(Br)ccc4OC[C@@H]3[C@H](c3ccccc3)[C@]1(C)C(=O)N2	·	·	78.1*	·	·	41.0*
Cc1cccc(NS(=O)(=O)c2csc(C(N)=O)c2)c1C	·	·	-2.7	-1.1	·	·
CC(=O)C1=C(C)OC(N)=C(C#N)C1c1cccc2ccccc12 (stereo unspecified)	6.2	6.6	3.8	-0.2	-2.9	·
CC(Oc1ccc2c3c(c(=O)oc2c1)CCCC3)C(=O)NCc1ccncc1 (stereo unspecified)	·	·	-1.9	3.6	·	·
O=C(NCCCO)Nc1ccc2nc(-c3ccco3)c(-c3ccco3)nc2c1	-250.2	-295.4	·	·	-321.4	·
CCN(Cc1ccccc1)C(=O)COC(=O)c1cc(Cl)nc(Cl)c1	-0.3	8.1	54.9*	-0.1	-1.7	65.6*
O=C(COc1ccc([N+](=O)[O-])cc1)Nc1ccc2c(c1)CCC2	·	·	57.9*	·	·	62.6*
CC(C)n1ncc2c(C(=O)Nc3cccc(S(=O)(=O)N(C)C)c3)cc(C3CC3)nc21	·	·	19.3	·	·	·
Cc1ccc(C)c(S(=O)(=O)c2c(C)cc(C)[nH]c2=O)c1	·	·	-3.0	-2.4	·	·
O=C1NC(=S)S/C1=C\c1cc2ccccc2nc1N1CCCCC1	-38.1	55.9*	68.7*	-21.7	-101.2	51.0*
COCCNC(=O)CN1C(=O)COc2ccc(S(=O)(=O)N3CC(C)CC(C)C3)cc21 (stereo unspecified)	·	·	-4.7	3.8	·	·
COc1ccc(C2CC(c3ccc(Cl)cc3)=NN2C(=O)c2cccc([N+](=O)[O-])c2)cc1 (stereo unspecified)	2.9	-6.6	28.6	4.2	5.3	·
Cc1ccc(S(=O)(=O)N(C)C)cc1NC(=O)[C@H](Cc1ccccc1)N1C(=O)c2ccccc2C1=O	1.4	3.8	52.8*	3.7	-0.6	30.2
COc1cc(C(=O)OCC(=O)NC(N)=O)cc(CN2C(=O)c3ccccc3C2=O)c1OC	·	·	-4.5	-5.0	·	·
O=C(NCCc1ccccc1)/C(=C\c1cccc([N+](=O)[O-])c1)NC(=O)c1ccco1	·	·	83.4*	7.2	·	77.2*
COc1ccc(-c2cc(-c3ccc(O)cc3)nc(N)c2C#N)cc1	·	·	56.7*	-0.9	·	34.4
COc1ccc(Cl)cc1NS(=O)(=O)c1cc(Cl)ccc1OC	0.8	8.6	12.7	-1.3	-5.0	·
O=C1c2ccccc2C(=O)N1CCCCN(C(=O)c1ccc(Cl)s1)c1ccc(Cl)cc1	-2.1	8.2	30.0	2.6	-0.4	·
CCCn1c(=S)[nH]c2cc(C(=O)N3CCN(c4ccc(F)cc4)CC3)ccc2c1=O	·	·	54.8*	·	·	25.7
COc1cc(Br)cc(Br)c1OCC(=O)N/N=C/c1c(C)n(C)n(-c2ccccc2)c1=O	·	·	10.4	·	·	·
CCOc1ccccc1NC(=O)COC(=O)C1CC(=O)N(c2c(C)cccc2C)C1 (stereo unspecified)	·	·	-4.4	-1.2	·	·
CCc1ccc(NC(=O)C2CC(=O)Nc3ncnn32)cc1 (stereo unspecified)	-1.3	-1.7	-7.0	3.2	-2.3	·
CN1C(=O)/C(=C/c2cc(N=Nc3ccccc3)ccc2O)SC1=S	-5.5	-77.0	58.5*	-2.1	-5.3	14.2
SMILES	Runt-CBFb FRET	m-calpain inh	FAS-TE inh	RanGTP-Imp inh	Runt-SMMHC FRET	FAS-TE inh conf
CC1(C)CC(=O)C=C(c2ccc(COC(=O)/C=C/c3ccccc3)cc2)C1=O	·	·	27.7	·	·	·
O=C(CN1C(=O)S/C(=C\c2ccccc2)C1=O)Nc1cc([N+](=O)[O-])ccc1O	·	·	81.2*	-1.4	·	81.6*
Cc1nn(-c2ccc([N+](=O)[O-])cc2)c2c1C(c1cccc(Br)c1)N1C(=N2)C(=O)Nc2ccccc21 (stereo unspecified)	-12.2	-14.0	70.4*	2.5	-21.9	-37.4
CCCCOc1ccc(CSCCNC(=S)Nc2ccccc2)cc1	-3.4	3.4	16.7	-2.1	0.2	·
COc1ccc(NC(=O)CN2CCN(c3nc(-c4ccc(F)cc4)cs3)CC2)c(OC)c1	3.0	56.4*	54.5*	0.3	1.6	22.2
C=CCN1C(=O)/C(=C/N(C)C)S/C1=N\S(=O)(=O)c1cccs1	·	·	-2.0	·	·	·
Cc1ccc2c(c1C)-c1c(ccc(C)c1C)C(=O)C2=O	·	·	61.1*	·	·	56.0*
Cc1coc(NC(=O)CSc2nc(-c3ccncc3)cc(C(F)(F)F)c2C#N)n1	-9.8	-210.1	55.3*	-0.7	-4.0	36.6*
O=C(CC1C[C@H](C(=O)N2CCOCC2)[C@@]2(CCC3CCCC3)c3[nH]c4ccccc4c3CCN2C1=O)NCC12CC3CC(CC(C3)C1)C2 (stereo partly specified)	·	·	88.8*	·	·	34.3
Cc1cc(/C=C(\C#N)C(=O)Nc2ccc(F)cc2)c(C)n1-c1ccc(N2CCOCC2)c([N+](=O)[O-])c1	1.5	-60.2	61.7*	?	-3.3	-1.6
COc1ccc(CNC(=O)/C(C#N)=C2\N=C(NC(=O)c3cccs3)c3ccccc32)cc1	1.8	-10.1	51.3*	-0.8	-17.7	33.5
O=C(c1ccc(NS(=O)(=O)c2ccc(F)cc2)cc1)N1CCC1	·	·	-7.0	?	·	·
CCS(=O)(=O)Nc1ccc(C2=NN(S(=O)(=O)CC)C(c3cccs3)C2)cc1 (stereo unspecified)	·	·	-3.9	-1.3	·	·
COc1ccc(S(=O)(=O)c2cnc3ccc(OC)cc3c2N2CCC3(CC2)OCCO3)cc1	-1.7	1.8	71.9*	1.7	-0.3	59.6*
